Experimental data published in ChEMBL document CHEMBL2163270, “Design and in vitro activities of N-alkyl-N-[(8-R-2,2-dimethyl-2H-chromen-6-yl)methyl]heteroarylsulfonamides, novel, small-molecule hypoxia inducible factor-1 pathway inhibitors and anticancer agents” (J Med Chem, 2012).
Converted amounts (≈) assume the structure as drawn. The source made the active and inactive calls. The calls are words filed in the database; no cut-off is given here.

Experiments:
[1] = Cytotoxicity against human LN229 cells transfected with V6R incubated for 14 days under normoxic condition by clonogenecity assay; assay type: functional, cell-based; settings: LN-229, 336 h
[2] = Cytotoxicity against human LN229 cells transfected with V6R incubated for 1 hr under normoxic condition followed by 14 days under hypoxic condition by clonogenecity assay; assay type: functional, cell-based; settings: LN-229
[3] = Cytotoxicity against human HFF1 cells incubated for 14 days under normoxic condition by clonogenecity assay; assay type: cell-based; settings: HFF-1, 336 h
Procedure, shortened: (§1)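 Clonogenic assay in LN229 glioma or HFF-1 immortalized fibroblasts seeded at 200 or 1,000 cells/well and allowed to adhere 16 h under normoxia. Compound at 6.25-100 μM final, 1% DMSO. Plates held 1 h under normoxia, then 14 days at 21% or 1% O2. Colonies stained with 0.9% crystal violet and counted. IC50 from exponential/polynomial fit (R² ≥ 0.8).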

[4] = Cytotoxicity against human HFF1 cells incubated for 1 hr under normoxic condition followed by 14 days under hypoxic condition by clonogenecity assay; assay type: cell-based; settings: HFF-1; procedure, shortened: as §1
[5] = target: Histone acetyltransferase p300 (Homo sapiens) (UniProt Q09472); assay: Inhibition of P300 CH1 domain-mediated HIF1 transcriptional activity in human LN229-V6R cells assessed as reduction in luciferase activity incubated for 1 hr under normoxia followed by 24 hrs under hypoxia by reporter gene assay; assay type: cell-based
Histone acetyltransferase p300 (Homo sapiens), sequence (Q09472 whole entry, the tested form may be a part): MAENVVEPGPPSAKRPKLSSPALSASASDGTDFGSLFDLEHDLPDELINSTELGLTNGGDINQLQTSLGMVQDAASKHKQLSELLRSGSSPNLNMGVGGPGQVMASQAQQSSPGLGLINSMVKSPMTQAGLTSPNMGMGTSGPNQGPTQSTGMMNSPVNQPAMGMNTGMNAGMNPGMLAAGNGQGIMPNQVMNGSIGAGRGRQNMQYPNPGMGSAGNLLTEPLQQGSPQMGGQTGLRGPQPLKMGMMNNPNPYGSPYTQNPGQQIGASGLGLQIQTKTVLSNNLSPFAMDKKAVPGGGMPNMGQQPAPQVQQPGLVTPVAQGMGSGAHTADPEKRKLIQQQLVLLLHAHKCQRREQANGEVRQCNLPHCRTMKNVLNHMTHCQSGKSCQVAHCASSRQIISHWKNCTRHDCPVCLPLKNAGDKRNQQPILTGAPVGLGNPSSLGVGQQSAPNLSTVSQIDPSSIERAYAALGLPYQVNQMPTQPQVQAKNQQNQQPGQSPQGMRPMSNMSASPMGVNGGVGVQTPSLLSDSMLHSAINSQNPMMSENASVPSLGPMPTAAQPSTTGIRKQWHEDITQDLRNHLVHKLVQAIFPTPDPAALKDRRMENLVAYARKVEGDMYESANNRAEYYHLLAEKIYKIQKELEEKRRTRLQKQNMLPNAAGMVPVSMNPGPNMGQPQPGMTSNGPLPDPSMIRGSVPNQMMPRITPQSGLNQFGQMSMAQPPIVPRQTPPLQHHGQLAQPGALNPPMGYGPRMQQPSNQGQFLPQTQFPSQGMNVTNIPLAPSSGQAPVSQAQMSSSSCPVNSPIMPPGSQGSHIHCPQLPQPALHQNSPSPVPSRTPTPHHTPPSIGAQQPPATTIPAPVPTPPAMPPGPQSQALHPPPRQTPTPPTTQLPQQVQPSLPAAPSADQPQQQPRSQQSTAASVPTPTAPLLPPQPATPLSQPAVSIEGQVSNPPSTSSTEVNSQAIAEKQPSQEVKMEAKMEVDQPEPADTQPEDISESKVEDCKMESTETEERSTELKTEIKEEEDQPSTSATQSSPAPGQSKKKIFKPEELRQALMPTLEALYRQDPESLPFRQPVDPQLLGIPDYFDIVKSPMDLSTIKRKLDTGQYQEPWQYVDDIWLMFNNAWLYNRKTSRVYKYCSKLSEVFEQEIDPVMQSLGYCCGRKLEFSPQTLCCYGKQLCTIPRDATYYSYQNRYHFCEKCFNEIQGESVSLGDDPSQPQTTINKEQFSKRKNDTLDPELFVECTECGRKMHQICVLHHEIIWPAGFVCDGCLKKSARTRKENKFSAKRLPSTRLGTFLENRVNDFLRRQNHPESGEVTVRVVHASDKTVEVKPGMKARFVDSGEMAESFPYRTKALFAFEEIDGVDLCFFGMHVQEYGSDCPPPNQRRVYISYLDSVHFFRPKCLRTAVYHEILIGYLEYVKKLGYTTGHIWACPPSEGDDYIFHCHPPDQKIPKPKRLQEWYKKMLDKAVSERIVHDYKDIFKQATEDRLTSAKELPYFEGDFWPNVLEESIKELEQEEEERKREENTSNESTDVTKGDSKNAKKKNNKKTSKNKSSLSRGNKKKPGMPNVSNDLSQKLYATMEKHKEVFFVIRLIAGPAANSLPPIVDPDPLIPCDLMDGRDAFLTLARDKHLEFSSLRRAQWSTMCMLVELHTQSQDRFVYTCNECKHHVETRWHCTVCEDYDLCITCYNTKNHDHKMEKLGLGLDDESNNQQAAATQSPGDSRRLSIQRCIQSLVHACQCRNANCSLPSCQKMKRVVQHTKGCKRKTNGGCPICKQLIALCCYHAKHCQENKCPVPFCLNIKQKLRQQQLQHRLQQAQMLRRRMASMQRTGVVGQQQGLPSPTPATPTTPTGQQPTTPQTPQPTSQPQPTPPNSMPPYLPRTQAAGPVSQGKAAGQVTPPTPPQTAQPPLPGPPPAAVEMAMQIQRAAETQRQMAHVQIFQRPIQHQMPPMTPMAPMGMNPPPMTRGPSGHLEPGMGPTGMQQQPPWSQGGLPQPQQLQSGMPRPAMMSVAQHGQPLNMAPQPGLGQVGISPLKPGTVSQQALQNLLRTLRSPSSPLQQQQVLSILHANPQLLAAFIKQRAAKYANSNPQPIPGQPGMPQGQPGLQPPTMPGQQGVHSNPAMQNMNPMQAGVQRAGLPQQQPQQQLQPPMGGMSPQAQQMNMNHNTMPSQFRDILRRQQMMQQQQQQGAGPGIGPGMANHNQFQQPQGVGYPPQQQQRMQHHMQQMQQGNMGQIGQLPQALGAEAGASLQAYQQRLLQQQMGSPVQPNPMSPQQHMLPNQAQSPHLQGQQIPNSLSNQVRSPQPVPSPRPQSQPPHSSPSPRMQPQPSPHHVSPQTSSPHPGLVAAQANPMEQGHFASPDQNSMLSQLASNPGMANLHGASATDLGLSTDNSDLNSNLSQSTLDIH
Procedure, shortened: (§2)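 LN229-V6R cells carry a stably integrated hypoxia/HIF-inducible luciferase reporter. 3 × 10⁴ cells/well in DMEM with 10% serum, 24 h normoxia. Compound at 2.5, 5.0 or 10.0 μM in 1% DMSO, 1 h at 37 °C, then 24 h at 1% O2. Lysates mixed with luciferase substrate and read by luminometry, expressed as % of untreated control. Triplicates.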

LN-229 = assay: Inhibition of luciferase activity in human LN229-Lux cells at 2.5 to 10 uM incubated for 1 hr under normoxia followed by 24 hrs under hypoxia by reporter gene assay; assay type: functional, cell-based
[6] = target: Histone acetyltransferase p300 (Homo sapiens) (UniProt Q09472); assay: Inhibition of P300 CH1 domain-mediated HIFalpha protein expression in human LN229-V6R cells incubated for 1 hr under normoxia followed by 24 hrs under hypoxia by Western blot analysis; assay type: cell-based
Procedure, shortened: (§3)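 LN229-V6R cells, 2 × 10⁵ per 35 mm dish, grown 24 h under normoxia. Compound at 3-100 μM in 1% DMSO, 1 h normoxia, then 24 h at 1% O2. Lysed in SDS loading buffer and resolved on a 4-12.5% gradient gel. Immunoblotted for HIF-1α (1:500) with β-actin (1:3,000), HRP secondaries, ECL detection. Repeated at least twice.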

[7] = target: Histone acetyltransferase p300 (Homo sapiens) (UniProt Q09472); assay: Inhibition of P300 CH1 domain-mediated HIF1 transcriptional activity in human LN229-V6R cells assessed as reduction in luciferase activity at 10 uM incubated for 1 hr under normoxia followed by 24 hrs under hypoxia by reporter gene assay; assay type: cell-based; procedure, shortened: as §2
[8] = 1-Octanol-phosphate buffer distribution coefficient, log P of the compound at pH 7.4 after 15 mins by shake flask method; assay type: physicochemical
Procedure, shortened: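 Shake-flask partition per OECD 107: 1-octanol and 0.2 M phosphate buffer pH 7.4 mutually presaturated by 24 h stirring at room temperature. 1-2 mg compound dissolved in 2 mL buffer-saturated octanol plus 2 mL octanol-saturated buffer, run in duplicate. Aqueous layer quantified by HPLC at 254 nm against standard curves.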

Liver = assay: Half life in mouse liver homogenate by HPLC analysis at pH 7.4; assay type: ADME, tissue-based; settings: in vitro
Procedure, shortened: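 Mouse liver homogenate in PBS pH 7.4 (1:2 w/v) incubated with 20 μM compound at 37 °C with shaking. Timed samples extracted with acetonitrile and analysed by C8 HPLC-PDA with 2 μM α-naphthoflavone internal standard, linear range 1-50 μM. Triplicates.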

[9] = target: Histone acetyltransferase p300 (Homo sapiens) (UniProt Q09472); assay: Inhibition of P300 CH1 domain-mediated HIF1 transcriptional activity in human LN229-V6R cells assessed as remaining activity at 2.5 uM incubated for 1 hr under normoxia followed by 24 hrs under hypoxia by luciferase reporter gene assay; assay type: cell-based; procedure, shortened: as §2
[10] = Drug metabolism in mouse plasma after 24 hrs by HPLC analysis; assay type: ADME, cell-free; settings: read-out: Drug metabolism
Procedure, shortened: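 Compound at 20 μM incubated in fresh mouse plasma at 37 °C with shaking for 24 h. Samples extracted with acetonitrile, dried and reconstituted. Quantified by C8 reverse-phase HPLC with photodiode-array detection, 2 μM α-naphthoflavone internal standard, standard curves 1-50 μM. Triplicates.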

[11] = Cytotoxicity against human LN229 cells transfected with V6R incubated for 3 days under normoxic condition by SRB assay; assay type: functional, cell-based; settings: LN-229, 72 h
Procedure, shortened: (§4)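 SRB growth assay: LN229-V6R, 2 × 10³ cells/well, attached 24 h under normoxia. Dosed at 3-100 μM in 1% DMSO, 1 h normoxia, then normoxia or hypoxia for 3 days. Cold 10% TCA fixation, 0.04% SRB stain, dye solubilized in 10 mM Tris pH 10, OD 564 nm. Quadruplicate or sextuplicate wells, two independent experiments; IC50 by curve fit.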

[12] = Cytotoxicity against human LN229 cells transfected with V6R incubated for 1 hr under normoxic condition followed by 3 days under hypoxic condition by SRB assay; assay type: functional, cell-based; settings: LN-229; procedure, shortened: as §4
[13] = 1-Octanol-phosphate buffer distribution coefficient, log P of the compound at pH 7.4 by HPLC analysis; assay type: physicochemical
Procedure, shortened: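 Eluent methanol:water:triethylamine 70:30:0.1 at 2 mL/min, UV 254/280 nm. Calibrated with aniline, benzene, toluene and chlorobenzene plus two shake-flask-measured reference sulfonamides.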

[14] = Aqueous solubility of the compound; assay type: physicochemical; settings: aqueous medium
Procedure, shortened: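 Saturated suspension (1–2 mg in 2 mL distilled water) sonicated 30 min at room temperature, centrifuged 1,500 g, 20 °C, 5 min, then filtered through 0.2 μm PTFE. Filtrate quantified by HPLC-UV at 254 nm against standard curves. Three independent experiments, values averaged.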

[15] = target: Histone acetyltransferase p300 (Homo sapiens) (UniProt Q09472); assay: Inhibition of P300 CH1 domain-mediated HIF1 transcriptional activity in human LN229-V6R cells assessed as reduction in luciferase activity at 2.5 to 10 uM incubated for 1 hr under normoxia followed by 24 hrs under hypoxia by reporter gene assay; assay type: cell-based
Procedure, shortened: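 LN229-V6R cells carrying a stably integrated hypoxia/HIF-inducible luciferase reporter were seeded at 3 × 10⁴/well in DMEM with 10% serum and grown 24 h under normoxia. Compound was added at 2.5, 5.0 or 10.0 μM in 1% DMSO. Cells were held 1 h at 37 °C, then 24 h under hypoxia (1% O₂). Luciferase was read in lysates as percent of untreated control, in triplicate.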

[16] = Aqueous solubility of the compound at pH 7.4 after 90 mins by laser nephelometric analysis; assay type: physicochemical; settings: aqueous medium
Procedure, shortened: (§5)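 DMSO stocks (30 mg/mL) serially diluted, then diluted into phosphate-buffered saline at pH 7.4, 5.0 or 3.0. Final drug concentrations were 1.5–300 μg/mL with 1% DMSO. Incubated 90 min at ambient temperature, and laser nephelometry located the onset of precipitation. An internal control was included.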

[17] = Aqueous solubility of the compound at pH 5 after 90 mins by laser nephelometric analysis; assay type: physicochemical; settings: aqueous medium; procedure, shortened: as §5
[18] = Aqueous solubility of the compound at pH 3 after 90 mins by laser nephelometric analysis; assay type: physicochemical; settings: aqueous medium; procedure, shortened: as §5
[19] = target: Histone acetyltransferase p300 (Homo sapiens) (UniProt Q09472); assay: Inhibition of P300 CH1 domain-mediated HIFalpha protein expression in human LN229-V6R cells at 3 to 50 uM incubated for 1 hr under normoxia followed by 24 hrs under hypoxia by Western blot analysis; assay type: cell-based; procedure, shortened: as §3
[20] = target: Histone acetyltransferase p300 (Homo sapiens) (UniProt Q09472); assay: Inhibition of P300 CH1 domain-mediated HIFalpha protein expression in human LN229-V6R cells at 100 uM incubated for 1 hr under normoxia followed by 24 hrs under hypoxia by Western blot analysis; assay type: cell-based; procedure, shortened: as §3

Compound	inhibition [5]	inhibition (LN-229)	t1/2 (Liver)	Activity [9]	metabolised at 24 h [10]	logD [13]	also measured
COc1cc(CN(C(C)C)S(=O)(=O)c2ccccn2)cc2c1OC(C)(C)C=C2	Dose-dependent effect	inactive	15 h	61%	< 1%	–	IC50 [1]: 69 µM; IC50 [2]: > 100 µM; IC50 [3]: 55 µM; IC50 [4]: > 100 µM; inhibition [6]: Dose-dependent effect; inhibition [7]: > 60%; logD at 0.25 h [8]: 1.3; IC50 [11]: 73 µM; IC50 [12]: 146 µM
CC1(C)C=Cc2cc(CN(CC3CC3)S(=O)(=O)c3ccccn3)ccc2O1	Dose-dependent effect	inactive	13 h	49%	< 1%	3.1	–
COc1ccc(S(=O)(=O)N(Cc2ccc3c(c2)C=CC(C)(C)O3)c2ccccc2)cc1OC	–	inactive	11 h	28%	< 1%	3.7	solubility [14]: 9 nM (≈ 4.19 ng/mL); inhibition [15]: Active; solubility kinetic at 1.5 h [16]: < 15 µg/mL; solubility kinetic at 1.5 h [17]: < 15 µg/mL; solubility kinetic at 1.5 h [18]: < 15 µg/mL
CC(C)CN(Cc1cc(O)c2c(c1)C=CC(C)(C)O2)S(=O)(=O)c1ccccn1	Dose-dependent effect	inactive	15 h	43%	–	1.3	–
CC(C)CN(Cc1ccc2c(c1)C=CC(C)(C)O2)S(=O)(=O)c1nccn1C	Dose-dependent effect	inactive	–	74%	–	3.1	–
CC(C)CN(Cc1cc(O)c2c(c1)C=CC(C)(C)O2)S(=O)(=O)c1ccncc1	Dose-dependent effect	inactive	–	59%	< 1%	1.2	IC50 [1]: 23 µM; IC50 [2]: 30 µM; IC50 [3]: 22 µM; IC50 [4]: 40 µM; inhibition [6]: Dose-dependent effect; inhibition [7]: > 60%; IC50 [11]: 92 µM; IC50 [12]: 113 µM
CC(C)CN(Cc1ccc2c(c1)C=CC(C)(C)O2)S(=O)(=O)c1ccccn1	Dose-dependent effect	inactive	–	85%	–	4.1	–
CC1(C)C=Cc2cc(CN(C3CC3)S(=O)(=O)c3ccccn3)ccc2O1	Dose-dependent effect	inactive	–	71%	–	3	–
CC1(C)C=Cc2cc(CN(C3CCC3)S(=O)(=O)c3ccccn3)ccc2O1	Dose-dependent effect	inactive	–	53%	–	3	–
CC1(C)C=Cc2cc(CN(C3CCCC3)S(=O)(=O)c3ccccn3)ccc2O1	Dose-dependent effect	inactive	–	60%	–	3.8	–
CC(C)CN(Cc1ccc2c(c1)C=CC(C)(C)O2)S(=O)(=O)c1ccncc1	Dose-dependent effect	inactive	–	63%	–	3.6	–
CC(C)CN(Cc1ccc2c(c1)C=CC(C)(C)O2)S(=O)(=O)c1nccs1	Dose-dependent effect	inactive	–	78%	–	4.4	–
CO[C@H]1/C=C\C=C(/C)C(=O)NC2=CC(=O)C(NCCN(C)C)=C(C[C@@H](C)C[C@H](OC)[C@H](O)[C@@H](C)/C=C(\C)[C@@H]1OC(N)=O)C2=O (stereo in doubt)	–	Active	–	–	–	–	–
CC(C)N(Cc1ccc2c(c1)C=CC(C)(C)O2)S(=O)(=O)c1ccccn1	Dose-dependent effect	inactive	20 h	55%	< 1%	–	IC50 [1]: 82 µM; IC50 [2]: 134 µM; IC50 [3]: 62 µM; IC50 [4]: 93 µM; inhibition [19]: inactive; inhibition [20]: Active; inhibition [7]: 60%; logD at 0.25 h [8]: 2; solubility kinetic at 1.5 h [16]: < 15 µg/mL; solubility kinetic at 1.5 h [17]: 16 µg/mL (≈ 43 µM); solubility kinetic at 1.5 h [18]: 17 µg/mL (≈ 45.6 µM); IC50 [11]: 100 µM; IC50 [12]: 126 µM
